Blank lines part the entries; values can stand above or below the compound they belong to.
How the values were obtained:
[1] = molecular target: Glycogen synthase kinase-3 beta (Rattus norvegicus, UniProt P18266); test: Inhibition of rat GSK3-beta in L6 cells assessed as accumulation of glycogen; format: cell-based
[2] = molecular target: Glycogen synthase kinase-3 beta (Homo sapiens, UniProt P49841); test: Inhibition of human GSK3-beta by fluorescence anisotropy binding assay
Outline: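 Competitive fluorescence anisotropy binding against a fluorescently labelled inhibitor. Compound typically 24 pM–25 µM final, DMSO <3%. Equilibrated 60–180 min at ambient temperature; anisotropy read at ex 485/em 535 nm. Assay error ±0.2 log units.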

[3] = Inhibition of AMPK at 10 uM
[4] = molecular target: T1, Serine/threonine-protein kinase Chk1 (Homo sapiens) (UniProt O14757); test: Inhibition of CHK1 at 10 uM
T1 sequence (whole entry): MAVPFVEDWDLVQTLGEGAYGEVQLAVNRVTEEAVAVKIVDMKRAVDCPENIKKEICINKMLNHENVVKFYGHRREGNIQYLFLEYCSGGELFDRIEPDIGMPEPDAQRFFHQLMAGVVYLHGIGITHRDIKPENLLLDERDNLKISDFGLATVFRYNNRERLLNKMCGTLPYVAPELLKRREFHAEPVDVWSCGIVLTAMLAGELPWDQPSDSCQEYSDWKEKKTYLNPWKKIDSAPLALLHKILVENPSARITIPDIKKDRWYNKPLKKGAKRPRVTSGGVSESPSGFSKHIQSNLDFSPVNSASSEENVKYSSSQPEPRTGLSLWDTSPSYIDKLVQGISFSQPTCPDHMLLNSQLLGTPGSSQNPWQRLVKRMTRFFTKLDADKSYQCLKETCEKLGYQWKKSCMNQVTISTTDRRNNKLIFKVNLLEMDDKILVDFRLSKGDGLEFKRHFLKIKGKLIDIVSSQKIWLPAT

[5] = molecular target: Mitogen-activated protein kinase 8 (Homo sapiens) (UniProt P45983); test: Inhibition of JNK1 at 10 uM
Sequence of Mitogen-activated protein kinase 8 (Homo sapiens) (P45983 whole entry): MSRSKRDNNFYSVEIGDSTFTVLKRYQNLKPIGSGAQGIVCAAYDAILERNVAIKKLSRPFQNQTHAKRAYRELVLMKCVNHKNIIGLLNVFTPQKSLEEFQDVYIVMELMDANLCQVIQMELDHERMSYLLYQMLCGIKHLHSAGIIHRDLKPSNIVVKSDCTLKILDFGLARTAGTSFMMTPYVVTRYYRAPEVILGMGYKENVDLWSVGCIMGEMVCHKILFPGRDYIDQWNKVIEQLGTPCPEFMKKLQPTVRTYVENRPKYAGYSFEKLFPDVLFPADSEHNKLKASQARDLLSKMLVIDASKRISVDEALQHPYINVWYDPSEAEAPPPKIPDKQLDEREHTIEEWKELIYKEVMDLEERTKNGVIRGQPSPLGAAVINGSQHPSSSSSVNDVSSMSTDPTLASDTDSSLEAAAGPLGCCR

[6] = Inhibition of MAPK at 10 uM
[7] = molecular target: Dual specificity mitogen-activated protein kinase kinase 1 (Homo sapiens) (UniProt Q02750); test: Inhibition of MEK1 at 10 uM
Sequence of Dual specificity mitogen-activated protein kinase kinase 1 (Homo sapiens) (Q02750 whole entry): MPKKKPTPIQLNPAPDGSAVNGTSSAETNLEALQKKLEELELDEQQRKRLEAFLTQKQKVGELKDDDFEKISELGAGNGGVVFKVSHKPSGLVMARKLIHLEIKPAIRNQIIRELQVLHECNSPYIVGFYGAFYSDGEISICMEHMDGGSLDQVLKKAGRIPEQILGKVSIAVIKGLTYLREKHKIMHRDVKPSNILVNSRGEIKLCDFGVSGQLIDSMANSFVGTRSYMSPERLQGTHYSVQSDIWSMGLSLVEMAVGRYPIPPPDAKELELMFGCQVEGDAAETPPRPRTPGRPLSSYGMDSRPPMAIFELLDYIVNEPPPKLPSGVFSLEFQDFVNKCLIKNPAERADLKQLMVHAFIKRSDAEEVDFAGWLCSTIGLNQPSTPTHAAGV

[8] = Inhibition of PKA at 10 uM
[9] = molecular target: RAC-alpha serine/threonine-protein kinase (Homo sapiens) (UniProt P31749); test: Inhibition of PKBa at 10 uM
Sequence of RAC-alpha serine/threonine-protein kinase (Homo sapiens) (P31749 whole entry): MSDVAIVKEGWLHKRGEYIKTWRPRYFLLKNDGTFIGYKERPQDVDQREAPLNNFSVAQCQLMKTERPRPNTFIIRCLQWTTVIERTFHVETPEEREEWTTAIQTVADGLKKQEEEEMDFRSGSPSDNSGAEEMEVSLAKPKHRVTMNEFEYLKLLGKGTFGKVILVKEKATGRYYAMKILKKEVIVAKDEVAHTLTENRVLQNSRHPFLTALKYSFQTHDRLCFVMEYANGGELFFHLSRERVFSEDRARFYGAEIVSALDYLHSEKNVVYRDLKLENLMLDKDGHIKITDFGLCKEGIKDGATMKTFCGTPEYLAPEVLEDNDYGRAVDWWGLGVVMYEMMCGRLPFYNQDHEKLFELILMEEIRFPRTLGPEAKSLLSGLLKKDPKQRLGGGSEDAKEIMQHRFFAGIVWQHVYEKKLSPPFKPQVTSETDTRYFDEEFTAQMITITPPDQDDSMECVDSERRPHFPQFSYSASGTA

[10] = molecular target: T2, Serine/threonine-protein kinase Sgk1 (Homo sapiens) (UniProt O00141); test: Inhibition of SGK at 10 uM
T2 sequence (whole entry): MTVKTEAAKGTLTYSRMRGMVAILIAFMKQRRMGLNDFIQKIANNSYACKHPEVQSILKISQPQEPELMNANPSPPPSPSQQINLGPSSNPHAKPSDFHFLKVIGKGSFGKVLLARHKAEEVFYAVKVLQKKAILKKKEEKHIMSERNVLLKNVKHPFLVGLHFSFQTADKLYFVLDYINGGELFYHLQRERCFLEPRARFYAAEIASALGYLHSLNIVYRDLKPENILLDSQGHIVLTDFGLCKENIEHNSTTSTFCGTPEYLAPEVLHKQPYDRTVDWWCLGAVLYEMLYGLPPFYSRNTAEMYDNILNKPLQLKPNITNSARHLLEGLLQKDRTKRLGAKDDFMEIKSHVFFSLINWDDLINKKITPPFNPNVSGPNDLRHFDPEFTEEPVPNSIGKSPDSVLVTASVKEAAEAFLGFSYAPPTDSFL

[11] = molecular target: Cyclin-dependent kinase 2 (Homo sapiens) (UniProt P24941); test: Inhibition of CDK2 at 10 uM
[12] = Inhibition of GSK3 at 10 uM
[13] = molecular target: Vascular endothelial growth factor receptor 2 (Homo sapiens, UniProt P35968); test: Inhibition of VEGFR2
Sequence of Vascular endothelial growth factor receptor 2 (P35968 whole entry): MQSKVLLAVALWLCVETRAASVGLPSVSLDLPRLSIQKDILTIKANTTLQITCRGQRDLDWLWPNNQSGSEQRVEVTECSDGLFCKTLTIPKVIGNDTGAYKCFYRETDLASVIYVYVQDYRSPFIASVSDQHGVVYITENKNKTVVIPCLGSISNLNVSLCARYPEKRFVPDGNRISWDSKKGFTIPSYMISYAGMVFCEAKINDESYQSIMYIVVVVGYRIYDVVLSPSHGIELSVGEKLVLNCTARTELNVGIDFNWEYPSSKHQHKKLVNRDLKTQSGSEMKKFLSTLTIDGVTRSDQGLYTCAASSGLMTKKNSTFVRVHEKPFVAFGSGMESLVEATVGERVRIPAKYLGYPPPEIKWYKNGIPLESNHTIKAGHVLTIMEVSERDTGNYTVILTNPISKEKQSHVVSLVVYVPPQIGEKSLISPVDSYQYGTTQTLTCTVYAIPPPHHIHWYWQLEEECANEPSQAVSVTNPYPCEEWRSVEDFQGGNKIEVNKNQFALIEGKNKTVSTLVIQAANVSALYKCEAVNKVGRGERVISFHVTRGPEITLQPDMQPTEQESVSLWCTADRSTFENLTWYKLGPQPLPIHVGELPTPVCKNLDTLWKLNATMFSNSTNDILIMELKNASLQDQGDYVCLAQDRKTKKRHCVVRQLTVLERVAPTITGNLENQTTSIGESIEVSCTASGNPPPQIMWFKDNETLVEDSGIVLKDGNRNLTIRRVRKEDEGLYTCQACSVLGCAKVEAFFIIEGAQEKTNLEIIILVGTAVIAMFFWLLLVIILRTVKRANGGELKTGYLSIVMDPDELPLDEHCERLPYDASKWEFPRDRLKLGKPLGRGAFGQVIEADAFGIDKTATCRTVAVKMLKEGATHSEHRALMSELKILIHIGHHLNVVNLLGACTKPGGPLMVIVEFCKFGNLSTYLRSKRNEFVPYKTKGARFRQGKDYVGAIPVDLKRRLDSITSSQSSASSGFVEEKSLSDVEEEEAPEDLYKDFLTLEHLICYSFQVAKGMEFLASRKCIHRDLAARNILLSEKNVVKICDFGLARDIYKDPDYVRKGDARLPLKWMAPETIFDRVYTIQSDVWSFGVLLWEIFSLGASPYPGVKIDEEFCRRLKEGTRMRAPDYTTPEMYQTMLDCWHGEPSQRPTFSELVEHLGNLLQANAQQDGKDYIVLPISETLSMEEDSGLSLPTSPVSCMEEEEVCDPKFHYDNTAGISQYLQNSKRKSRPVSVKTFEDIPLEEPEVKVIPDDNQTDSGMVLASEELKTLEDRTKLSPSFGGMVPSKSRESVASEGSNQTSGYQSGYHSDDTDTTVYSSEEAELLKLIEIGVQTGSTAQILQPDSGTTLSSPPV

Sequence of Glycogen synthase kinase-3 beta (Homo sapiens, UniProt P49841) (P49841 whole entry): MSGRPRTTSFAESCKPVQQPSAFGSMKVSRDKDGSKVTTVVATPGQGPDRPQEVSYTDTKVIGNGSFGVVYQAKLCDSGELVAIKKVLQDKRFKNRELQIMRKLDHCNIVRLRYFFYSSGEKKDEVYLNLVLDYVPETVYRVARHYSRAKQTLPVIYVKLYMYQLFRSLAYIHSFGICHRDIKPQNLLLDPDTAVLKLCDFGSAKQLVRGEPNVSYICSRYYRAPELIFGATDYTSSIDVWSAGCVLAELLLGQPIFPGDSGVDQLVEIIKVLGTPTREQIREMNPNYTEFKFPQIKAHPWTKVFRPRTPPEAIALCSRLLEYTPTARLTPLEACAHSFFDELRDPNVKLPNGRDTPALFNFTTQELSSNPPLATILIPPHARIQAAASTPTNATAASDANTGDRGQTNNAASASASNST
Sequence of Glycogen synthase kinase-3 beta (Rattus norvegicus, UniProt P18266) (P18266 whole entry): as the sequence (P49841 whole entry) above, with V240M, T390P, T392A, A400T, T402A counted along it

EC50 [1]: 3.2 µM
IC50 [2]: 30 nM
inhibition [3]: 44%
inhibition [4]: 3%
inhibition [5]: 7%
inhibition [6]: 5%
inhibition [7]: -0%
inhibition [8]: -0%
inhibition [9]: 29%
inhibition [10]: 3%
inhibition [11]: 27%
inhibition [12]: 100%
IC50 [13]: 1120 nM
SMILES: Nc1ncnc2oc(-c3cccnc3)c(-c3ccc(NS(=O)(=O)c4ccccc4)cc3)c12

IC50 [2]: > 15000 nM
SMILES: COc1ccc(-c2oc3ncnc(N)c3c2-c2ccc(NS(=O)(=O)c3ccccc3)cc2)cc1

IC50 [2]: 475 nM
SMILES: CS(=O)(=O)Nc1ccc(-c2c(-c3cccnc3)oc3ncnc(N)c23)cc1

IC50 [2]: 1630 nM
SMILES: CC(=O)Nc1ccc(-c2c(-c3cccnc3)oc3ncnc(N)c23)cc1

IC50 [2]: 1590 nM
SMILES: Nc1ncnc2oc(-c3cccnc3)c(-c3ccc(NC(=O)c4cccc(F)c4)cc3)c12

IC50 [2]: 23 nM
SMILES: Nc1ncnc2oc(-c3cccnc3)c(-c3ccc(NS(=O)(=O)c4cccs4)cc3)c12

IC50 [2]: > 15000 nM
SMILES: COc1ccc(-c2oc3ncnc(N)c3c2-c2ccc(OC)cc2)cc1
